Reference: ChEMBL document CHEMBL1139307, “1-Naphthyl and 4-indolyl arylalkylamines as selective monoamine reuptake inhibitors” (Bioorg Med Chem Lett, 2009)

Biological target: Sodium-dependent dopamine transporter (Rattus norvegicus, UniProt P23977)
Experiment: Displacement of [125I]RTI55 from DAT in Sprague-dawley rat striatum by liquid scintillation spectrophotometry
Summary of the method: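 Membranes from tissue homogenized in 10 vol of 0.32 M sucrose/10 mM sodium phosphate buffer, pH 7.4, and spun three times at 48,000g for 10 min. Cold-Tris filtration used BSA-presoaked GF/B filters, with WF-23 defining non-specific binding.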

Sodium-dependent dopamine transporter, sequence (P23977 whole entry): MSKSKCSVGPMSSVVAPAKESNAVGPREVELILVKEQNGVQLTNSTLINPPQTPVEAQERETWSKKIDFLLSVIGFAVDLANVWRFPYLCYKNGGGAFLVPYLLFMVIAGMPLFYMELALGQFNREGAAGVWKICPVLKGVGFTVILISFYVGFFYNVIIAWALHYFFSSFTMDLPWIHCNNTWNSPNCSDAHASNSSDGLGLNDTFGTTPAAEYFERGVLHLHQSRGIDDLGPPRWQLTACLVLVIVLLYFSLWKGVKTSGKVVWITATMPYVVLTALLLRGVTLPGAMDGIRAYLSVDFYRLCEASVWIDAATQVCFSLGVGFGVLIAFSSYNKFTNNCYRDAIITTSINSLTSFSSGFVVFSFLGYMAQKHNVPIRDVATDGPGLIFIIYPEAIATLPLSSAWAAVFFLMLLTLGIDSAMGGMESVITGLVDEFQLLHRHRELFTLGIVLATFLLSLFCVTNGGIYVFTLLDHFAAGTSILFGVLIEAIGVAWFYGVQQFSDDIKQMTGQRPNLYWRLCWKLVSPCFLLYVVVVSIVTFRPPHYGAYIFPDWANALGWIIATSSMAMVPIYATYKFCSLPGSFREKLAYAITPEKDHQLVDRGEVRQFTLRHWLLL

IC50 [nM]	SMILES
309	CNCC[C@H](c1cccs1)c1cccc2ccccc12
7.21	CNCC[C@H](c1ccc(Cl)c(Cl)c1)c1cccc2[nH]ccc12
405	CNCCC[C@@H](c1cccs1)c1cccc2ccccc12
466	CNCCC[C@H](c1cccs1)c1cccc2ccccc12
209	CNCCC[C@@H](c1ccc(Cl)c(Cl)c1)c1cccc2ccccc12
9.7	CNCC[C@H](c1ccc(Cl)c(Cl)c1)c1cccc2ccccc12
14.3	CNCCC[C@@H](c1ccc(Cl)c(Cl)c1)c1cccc2[nH]ccc12
318	CNCCC[C@H](c1cccs1)c1cccc2[nH]ccc12
35.8	CNCC[C@@H](c1ccc(Cl)c(Cl)c1)c1cccc2ccccc12
61.2	CNCCC[C@H](c1ccc(Cl)c(Cl)c1)c1cccc2ccccc12
230	CNCC[C@@H](c1cccs1)c1cccc2ccccc12
14.9	CNCC[C@@H](c1ccc(Cl)c(Cl)c1)c1cccc2[nH]ccc12
957	CNCCC[C@@H](c1cccs1)c1cccc2[nH]ccc12
3.8	CNCCC[C@H](c1ccc(Cl)c(Cl)c1)c1cccc2[nH]ccc12

Biological target: Transporter (Rattus norvegicus, UniProt Q63380)
Sequence (Q63380 whole entry): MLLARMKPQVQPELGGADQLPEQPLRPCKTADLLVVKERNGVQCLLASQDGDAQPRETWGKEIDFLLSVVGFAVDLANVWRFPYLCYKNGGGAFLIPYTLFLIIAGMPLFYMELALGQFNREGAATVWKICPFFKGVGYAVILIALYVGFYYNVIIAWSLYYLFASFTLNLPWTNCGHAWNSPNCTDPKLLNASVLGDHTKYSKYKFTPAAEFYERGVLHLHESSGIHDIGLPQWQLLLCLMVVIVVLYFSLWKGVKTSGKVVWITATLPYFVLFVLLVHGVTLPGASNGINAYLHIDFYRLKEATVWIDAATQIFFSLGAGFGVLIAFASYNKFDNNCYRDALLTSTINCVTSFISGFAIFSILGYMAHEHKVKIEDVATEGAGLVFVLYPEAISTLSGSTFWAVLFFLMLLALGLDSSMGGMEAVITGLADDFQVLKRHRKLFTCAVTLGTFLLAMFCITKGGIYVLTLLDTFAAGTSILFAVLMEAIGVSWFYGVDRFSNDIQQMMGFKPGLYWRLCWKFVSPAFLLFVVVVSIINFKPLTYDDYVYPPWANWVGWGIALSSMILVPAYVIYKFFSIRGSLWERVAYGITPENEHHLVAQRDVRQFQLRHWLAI
Experiment: Displacement of [3H]nisoxetine from Sprague-dawley rat NET by liquid scintillation spectrophotometry

Ki [nM]	SMILES
52.1	CNCC[C@H](c1cccs1)c1cccc2ccccc12
95	CNCC[C@H](c1ccc(Cl)c(Cl)c1)c1cccc2[nH]ccc12
109	CNCCC[C@@H](c1cccs1)c1cccc2ccccc12
7.9	CNCCC[C@H](c1cccs1)c1cccc2ccccc12
> 10000	CNCCC[C@@H](c1ccc(Cl)c(Cl)c1)c1cccc2ccccc12
1640	CNCC[C@H](c1ccc(Cl)c(Cl)c1)c1cccc2ccccc12
360	CNCCC[C@@H](c1ccc(Cl)c(Cl)c1)c1cccc2[nH]ccc12
13.8	CNCC[C@H](c1cccs1)c1cccc2[nH]ccc12
9	CNCCC[C@H](c1cccs1)c1cccc2[nH]ccc12
1630	CNCC[C@@H](c1ccc(Cl)c(Cl)c1)c1cccc2ccccc12
2480	CNCCC[C@H](c1ccc(Cl)c(Cl)c1)c1cccc2ccccc12
139	CNCC[C@@H](c1cccs1)c1cccc2ccccc12
35.4	CNCC[C@@H](c1ccc(Cl)c(Cl)c1)c1cccc2[nH]ccc12
102	CNCC[C@@H](c1cccs1)c1cccc2[nH]ccc12
79.7	CNCCC[C@@H](c1cccs1)c1cccc2[nH]ccc12
4840	CNCCC[C@H](c1ccc(Cl)c(Cl)c1)c1cccc2[nH]ccc12

Biological target: Sodium-dependent serotonin transporter (Rattus norvegicus, UniProt P31652)
Sequence (P31652 whole entry): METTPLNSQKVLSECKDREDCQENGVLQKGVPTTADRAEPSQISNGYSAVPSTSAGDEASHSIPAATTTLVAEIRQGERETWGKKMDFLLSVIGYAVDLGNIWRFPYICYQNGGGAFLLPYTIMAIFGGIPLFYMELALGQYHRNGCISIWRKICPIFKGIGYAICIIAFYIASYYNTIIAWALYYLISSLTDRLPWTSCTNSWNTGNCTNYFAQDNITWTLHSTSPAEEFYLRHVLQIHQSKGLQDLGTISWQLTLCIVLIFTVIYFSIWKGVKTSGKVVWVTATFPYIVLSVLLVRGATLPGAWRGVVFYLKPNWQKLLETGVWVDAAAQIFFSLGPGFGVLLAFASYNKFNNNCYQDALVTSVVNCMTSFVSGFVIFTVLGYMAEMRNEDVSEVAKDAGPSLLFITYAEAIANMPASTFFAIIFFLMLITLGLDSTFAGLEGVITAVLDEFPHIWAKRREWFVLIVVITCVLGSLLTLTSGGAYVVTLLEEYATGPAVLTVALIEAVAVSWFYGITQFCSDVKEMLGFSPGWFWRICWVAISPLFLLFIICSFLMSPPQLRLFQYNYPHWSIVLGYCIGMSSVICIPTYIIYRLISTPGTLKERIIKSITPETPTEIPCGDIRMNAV
Experiment: Displacement of [3H]citalopram from SERT in Sprague-dawley rat frontal cortex by liquid scintillation spectrophotometry
Type: tissue-based

Ki [nM]	SMILES
30.2	CNCC[C@H](c1cccs1)c1cccc2ccccc12
1.68	CNCC[C@H](c1ccc(Cl)c(Cl)c1)c1cccc2[nH]ccc12
9.5	CNCCC[C@@H](c1cccs1)c1cccc2ccccc12
39.7	CNCCC[C@H](c1cccs1)c1cccc2ccccc12
49.9	CNCCC[C@@H](c1ccc(Cl)c(Cl)c1)c1cccc2ccccc12
5.3	CNCC[C@H](c1ccc(Cl)c(Cl)c1)c1cccc2ccccc12
2.72	CNCCC[C@@H](c1ccc(Cl)c(Cl)c1)c1cccc2[nH]ccc12
31.9	CNCC[C@H](c1cccs1)c1cccc2[nH]ccc12
72.9	CNCCC[C@H](c1cccs1)c1cccc2[nH]ccc12
86	CNCC[C@@H](c1ccc(Cl)c(Cl)c1)c1cccc2ccccc12
4.1	CNCCC[C@H](c1ccc(Cl)c(Cl)c1)c1cccc2ccccc12
12.1	CNCC[C@@H](c1cccs1)c1cccc2ccccc12
3.63	CNCC[C@@H](c1ccc(Cl)c(Cl)c1)c1cccc2[nH]ccc12
166	CNCC[C@@H](c1cccs1)c1cccc2[nH]ccc12
271	CNCCC[C@@H](c1cccs1)c1cccc2[nH]ccc12
0.82	CNCCC[C@H](c1ccc(Cl)c(Cl)c1)c1cccc2[nH]ccc12
